Source: ChEMBL document CHEMBL3877271, “Antagonizing STAT3 activation with benzo[b]thiophene 1, 1-dioxide based small molecules” (Eur J Med Chem, 2017)
Activity calls are given as the source filed them. The rule behind the calls is not given here.

Assays:
[1] = Antiproliferative activity against human MDA-MB-231 cells after 72 hrs by MTT assay; format: functional, cell-based; settings: MDA-MB-231, 72 h
Summary of the method: (§1)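 Cells in RPMI-1640 with 10% FBS, penicillin/streptomycin, 37 °C, 5% CO₂; seeded 3000-5000 cells/well, left overnight (16 h), then medium replaced with fresh medium holding serial dilutions in triplicate for 72 h. MTT read-out; viability = absorbance of treated/solvent control × 100%. Stattic served as reference.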

[2] = Antiproliferative activity against human MCF7 cells after 72 hrs by MTT assay; format: functional, cell-based; settings: MCF7, 72 h; summary of the method: as §1
[3] = Antiproliferative activity against human A549 cells after 72 hrs by MTT assay; format: functional, cell-based; settings: A549, 72 h; summary of the method: as §1
[4] = Antiproliferative activity against human HCT116 cells after 72 hrs by MTT assay; format: functional, cell-based; settings: HCT-116, 72 h; summary of the method: as §1
[5] = system: A549; assay: Potency index, ratio of stattic IC50 to compound IC50 for human A549 cells; format: functional
[6] = system: HCT-116; assay: Potency index, ratio of stattic IC50 to compound IC50 for human HCT116 cells; format: functional
[7] = system: MDA-MB-231; assay: Potency index, ratio of stattic IC50 to compound IC50 for human MDA-MB-231 cells; format: functional
[8] = system: MCF7; assay: Potency index, ratio of stattic IC50 to compound IC50 for human MCF7 cells; format: functional
[9] = target: Signal transducer and activator of transcription 3 (Homo sapiens) (UniProt P40763); assay: Inhibition of STAT3 dimer DNA binding activity in human MDA-MB-231 nuclear extract at 5 uM preincubated for 24 hrs followed by addition of [32P]hSIE by electrophoretic mobility shift assay
Sequence of Signal transducer and activator of transcription 3 (Homo sapiens) (P40763 whole entry): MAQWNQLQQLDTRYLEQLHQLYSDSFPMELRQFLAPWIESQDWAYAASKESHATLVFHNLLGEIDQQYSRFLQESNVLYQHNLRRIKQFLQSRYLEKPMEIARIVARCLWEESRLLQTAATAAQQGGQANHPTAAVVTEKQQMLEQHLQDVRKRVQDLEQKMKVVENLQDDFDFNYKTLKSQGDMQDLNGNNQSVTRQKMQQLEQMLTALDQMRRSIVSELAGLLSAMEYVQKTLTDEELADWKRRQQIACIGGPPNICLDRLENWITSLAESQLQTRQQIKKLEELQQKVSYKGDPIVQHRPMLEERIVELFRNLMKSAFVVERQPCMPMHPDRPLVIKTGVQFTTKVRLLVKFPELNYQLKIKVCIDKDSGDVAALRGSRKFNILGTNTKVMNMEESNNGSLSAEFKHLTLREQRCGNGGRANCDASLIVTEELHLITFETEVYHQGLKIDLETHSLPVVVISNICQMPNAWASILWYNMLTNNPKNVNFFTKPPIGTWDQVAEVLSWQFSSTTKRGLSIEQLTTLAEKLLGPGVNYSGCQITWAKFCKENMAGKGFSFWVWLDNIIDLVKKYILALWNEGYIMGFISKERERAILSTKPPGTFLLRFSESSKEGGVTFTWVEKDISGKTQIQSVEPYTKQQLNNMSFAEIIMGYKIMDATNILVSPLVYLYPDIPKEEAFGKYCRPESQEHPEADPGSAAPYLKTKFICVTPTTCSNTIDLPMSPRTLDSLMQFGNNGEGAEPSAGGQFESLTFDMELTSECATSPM
Summary of the method: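 Cells treated 24 h in fresh growth medium. Nuclear extracts of equal total protein incubated with ³²P-labelled hSIE oligonucleotide probe and resolved by EMSA; Stattic 5 µM as comparator.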

[10] = system: Mus musculus; assay: Toxicity in ICR mouse implanted with mouse 4T1 cells assessed as body weight loss at 1 mg/kg, ip administered once in 4 days for 11 days measured daily during compound dosing; format: organism-based; settings: in vivo
Summary of the method: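 4T1-bearing male ICR mice (5 weeks, 6/group), dosed i.p. with PBS/DMSO (8:2) vehicle control. Body weight recorded daily. BI% = (1 − mean treated/mean control body weight) × 100.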

[11] = Antitumor activity against mouse 4T1 cells implanted in ICR mouse assessed as tumor growth inhibition at 1 mg/kg, ip administered once in 4 days for 11 days measured on day 12 relative to control; format: functional; settings: 4T1, ip, read-out: TGI
Summary of the method: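 Male ICR mice, 5 weeks old, inoculated with 2 × 10⁶ 4T1 cells at the right armpit. At 24 h, randomised into groups of 6 and dosed i.p.; vehicle PBS/DMSO (8:2) daily for 11 days. Killed day 12; tumours weighed; TI% = (1 − mean treated/mean control weight) × 100. Tumour p-STAT3 and STAT3 assessed by western blot.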

| Structure (SMILES) | IC50 [1] | IC50 [2] | IC50 [3] | IC50 [4] | Ratio IC50 [5] | Ratio IC50 [6] | Ratio IC50 [7] | Ratio IC50 [8] | inhibition [9] | Activity [10] | inhibition in vivo at 1 mg/kg [11] |
| --- | --- | --- | --- | --- | --- | --- | --- | --- | --- | --- | --- |
| O=S1(=O)C=Cc2cccc(Nc3c(F)c(F)c(F)c(F)c3F)c21 | 4460 nM | 2300 nM | 3480 nM | 3370 nM | – | – | – | – | – | – | – |
| O=S1(=O)C=Cc2ccc(Nc3ccc(C(F)(F)F)cc3)cc21 | 1300 nM | 1270 nM | 1140 nM | 1340 nM | – | – | – | – | – | – | – |
| O=S1(=O)C=Cc2cccc(Nc3ccc(Cl)c(Cl)c3)c21 | 1360 nM | 570 nM | 660 nM | 680 nM | – | – | – | – | – | – | – |
| O=S1(=O)C=Cc2ccc(Nc3ccc(Cl)cc3)cc21 | 6720 nM | 2670 nM | 2300 nM | 4440 nM | – | – | – | – | – | – | – |
| N#Cc1cccc(Nc2ccc3c(c2)S(=O)(=O)C=C3)c1 | > 10000 nM | > 10000 nM | > 10000 nM | > 10000 nM | – | – | – | – | – | – | – |
| Cc1ccc(Nc2cccc3c2S(=O)(=O)C=C3)cc1 | 1560 nM | 1890 nM | 2680 nM | 4000 nM | – | – | – | – | – | – | – |
| O=S1(=O)C=Cc2cccc(Nc3ccc(Cl)cc3)c21 | 1210 nM | 680 nM | 1040 nM | 260 nM | 1.4 - 7.2 | 1.4 - 7.2 | 1.4 - 7.2 | 1.4 - 7.2 | – | – | – |
| COc1ccccc1Nc1cccc2c1S(=O)(=O)C=C2 | 2400 nM | 5100 nM | 2590 nM | 5000 nM | – | – | – | – | – | – | – |
| COc1ccc(Nc2ccc3c(c2)S(=O)(=O)C=C3)cc1 | 1400 nM | 1210 nM | 1220 nM | 1170 nM | – | – | – | – | – | – | – |
| O=S1(=O)C=Cc2ccc(Nc3ccc(Cl)c(Cl)c3)cc21 | 890 nM | 2230 nM | 3320 nM | 2470 nM | – | – | – | – | – | – | – |
| O=S1(=O)C=Cc2cccc(Nc3ccc(OC(F)(F)F)cc3)c21 | 2100 nM | 2690 nM | 1570 nM | 2380 nM | – | – | – | – | – | – | – |
| Cc1cc(C)cc(Nc2cccc3c2S(=O)(=O)C=C3)c1 | 3120 nM | 8800 nM | 4800 nM | > 10000 nM | – | – | – | – | – | – | – |
| COc1cc(Nc2ccc3c(c2)S(=O)(=O)C=C3)cc(OC)c1OC | 1430 nM | 2230 nM | 1880 nM | 1420 nM | – | – | – | – | – | – | – |
| O=S1(=O)C=Cc2ccc(Nc3cccc(OC(F)(F)F)c3)cc21 | 2080 nM | 2020 nM | 1370 nM | 1980 nM | – | – | – | – | – | – | – |
| O=S1(=O)C=Cc2cccc(Nc3cc(C(F)(F)F)cc(C(F)(F)F)c3)c21 | 3120 nM | 5110 nM | 3840 nM | 3600 nM | – | – | – | – | – | – | – |
| COc1cc(Nc2cccc3c2S(=O)(=O)C=C3)cc(OC)c1OC | 990 nM | 930 nM | 950 nM | 1150 nM | – | – | – | – | – | – | – |
| O=S1(=O)C=Cc2ccc(Nc3cccc(C(F)(F)F)c3)cc21 | 1310 nM | 2500 nM | 1440 nM | 1370 nM | – | – | – | – | – | – | – |
| COc1ccc(Nc2cccc3c2S(=O)(=O)C=C3)cc1 | 1040 nM | 940 nM | 2590 nM | 1990 nM | – | – | – | – | – | – | – |
| O=[N+]([O-])c1ccc2c(c1)S(=O)(=O)C=C2 | 1680 nM | 2360 nM | 4400 nM | 1080 nM | – | – | – | – | Active | – | – |
| O=S1(=O)C=Cc2cccc(Nc3ccc(C(F)(F)F)cc3)c21 | 1200 nM | 1820 nM | 2440 nM | 1440 nM | – | – | – | – | – | – | – |
| O=S1(=O)C=Cc2cccc(Nc3ccccc3C(F)(F)F)c21 | 3900 nM | 8100 nM | 4120 nM | 5950 nM | – | – | – | – | – | – | – |
| O=S1(=O)C=Cc2cccc(Nc3ccc(F)c(F)c3)c21 | 1890 nM | 950 nM | 2500 nM | 680 nM | – | – | – | – | – | – | – |
| O=S1(=O)C=Cc2cccc(Nc3cccc(F)c3)c21 | 1910 nM | 1120 nM | 2550 nM | 1220 nM | – | – | – | – | – | – | – |
| COc1cccc2c1C(=O)c1c(O)c3c(c(O)c1C2=O)C[C@@](O)(C(=O)CO)C[C@@H]3O[C@H]1C[C@H](N)[C@H](O)[C@H](C)O1 [DOXORUBICIN] | – | – | – | – | – | – | – | – | – | Toxic | 67% |
| O=S1(=O)C=Cc2ccc(Nc3ccc(F)c(F)c3)cc21 | 3050 nM | 2610 nM | 1550 nM | 3020 nM | – | – | – | – | – | – | – |
